Test [1] concerns the target T1, Kappa-type opioid receptor (Homo sapiens, UniProt P41145). Nature of the test: Agonist activity at human KOPR expressed in CHO cells assessed as enhancement of [35S]GTPgammaS binding at 10 uM relative to U50488. The test is classed as functional, cell-based. On the technique in general: GTPγS is a poorly hydrolysed GTP analogue; its binding reports G protein activation.

A further test addresses Mu-type opioid receptor (Rattus norvegicus, UniProt P33535). Briefly: Binding affinity to rat MOPR expressed in CHO cells. The test is classed as cell-based. Summed up: (§1)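 Competitive displacement of [3H]diprenorphine from membranes of CHO cells stably transfected with rat MOPR or mouse DOPR. Buffer: 50 mM Tris-HCl, pH 7.4, with 1 mM EGTA. Ki values were derived from inhibition curves. Each value is the mean of at least three independent experiments run in duplicate.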

Test [2] has as its target Delta-type opioid receptor (Mus musculus, UniProt P32300). Briefly: Binding affinity to mouse DOPR expressed in CHO cells. The test is classed as cell-based. Summed up:
as §1

In test [3] the target is T1, Kappa-type opioid receptor. Nature of the test: Displacement of [3H]diprenorphine from human KOPR expressed in CHO cells. The test is classed as cell-based. Background: Loss of bound radioactivity is the signal in a displacement assay; it reports binding, not function.
Test [4] deals with T1, Kappa-type opioid receptor. Briefly: Agonist activity at human KOPR expressed in CHO cells assessed as enhancement of [35S]GTPgammaS binding. The test is classed as functional, cell-based.

Here are results for 12 compounds from ChEMBL document CHEMBL1143388 (Bioorg Med Chem, 2009).

A word on the Emax: it is the greatest response seen or fitted, relative to the assay's reference. As a reminder, the Ki is the equilibrium dissociation constant of an inhibitor or competing ligand from its target. A low value points to tighter binding. For orientation: EC50 means the concentration that produces a half-maximal response.

Bounds are passed on as bounds.

Sequence of Delta-type opioid receptor (P32300 whole entry): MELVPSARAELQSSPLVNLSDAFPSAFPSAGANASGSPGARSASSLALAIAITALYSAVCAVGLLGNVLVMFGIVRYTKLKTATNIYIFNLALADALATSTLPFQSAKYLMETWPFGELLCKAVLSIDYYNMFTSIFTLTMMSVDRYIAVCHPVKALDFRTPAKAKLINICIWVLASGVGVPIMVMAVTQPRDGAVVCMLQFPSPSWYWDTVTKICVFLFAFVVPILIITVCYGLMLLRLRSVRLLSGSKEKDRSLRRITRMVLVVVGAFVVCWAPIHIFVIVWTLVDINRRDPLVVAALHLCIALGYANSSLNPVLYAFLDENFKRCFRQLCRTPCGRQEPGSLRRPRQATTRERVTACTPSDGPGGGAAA
T1 sequence (P41145 whole entry): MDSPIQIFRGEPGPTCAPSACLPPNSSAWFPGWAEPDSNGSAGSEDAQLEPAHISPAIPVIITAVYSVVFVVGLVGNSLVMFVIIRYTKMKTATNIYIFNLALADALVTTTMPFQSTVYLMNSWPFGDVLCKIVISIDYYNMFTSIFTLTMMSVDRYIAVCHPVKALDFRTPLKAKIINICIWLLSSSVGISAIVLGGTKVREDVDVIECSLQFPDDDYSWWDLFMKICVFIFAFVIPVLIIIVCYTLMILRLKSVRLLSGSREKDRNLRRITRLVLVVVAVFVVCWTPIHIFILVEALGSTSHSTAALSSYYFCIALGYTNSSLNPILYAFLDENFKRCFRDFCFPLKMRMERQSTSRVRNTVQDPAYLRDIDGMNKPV
Sequence of Mu-type opioid receptor (P33535 whole entry): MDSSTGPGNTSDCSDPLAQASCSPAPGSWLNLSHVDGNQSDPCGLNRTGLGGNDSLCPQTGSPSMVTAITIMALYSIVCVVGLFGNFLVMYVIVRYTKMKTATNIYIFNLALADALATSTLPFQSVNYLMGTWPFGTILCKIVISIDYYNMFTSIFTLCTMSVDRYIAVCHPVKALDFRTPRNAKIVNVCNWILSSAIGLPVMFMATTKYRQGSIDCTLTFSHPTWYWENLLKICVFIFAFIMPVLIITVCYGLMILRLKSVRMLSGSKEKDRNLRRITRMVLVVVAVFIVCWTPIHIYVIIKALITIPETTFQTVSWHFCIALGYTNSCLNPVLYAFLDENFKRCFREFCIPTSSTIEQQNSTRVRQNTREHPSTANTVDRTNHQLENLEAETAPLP

Regarding `COC(=O)[C@@H]1C[C@H](OC(C)=O)C(=O)[C@H]2[C@@]1(C)CC[C@H]1C(=O)O[C@H](C(=O)c3cnccn3)C[C@]21C`, the Emax in test [1] was 103%. In addition, the inhibitory constant (Ki) (on Mu-type opioid receptor; in test [2]) was more than 1000 nM in each case.

Regarding `CCOC[C@@H]1C[C@]2(C)[C@H]3C(=O)[C@@H](OC(C)=O)C[C@@H](C(=O)OC)[C@]3(C)CC[C@H]2C(=O)O1`, the Ki (at Mu-type opioid receptor; in test [2]) was more than 1000 nM throughout.

Take `COC(=O)[C@@H]1C[C@H](OC(C)=O)C(=O)[C@H]2[C@@]1(C)CC[C@H]1C(=O)O[C@H](C(=O)O)C[C@]21C`: the Ki in test [3] was 55 nM; on Mu-type opioid receptor, more than 1000 nM; in test [2] it was more than 1000 nM. The EC50 in test [4] amounted to 167 nM. Moreover, the maximum response (Emax) in test [1] was found to be 99%.

Consider `COC(=O)[C@@H]1C[C@H](OC(C)=O)C(=O)[C@H]2[C@@]1(C)CC[C@H]1C(=O)O[C@H]([C@H](O)c3ccco3)C[C@]21C`, for which the Emax in test [1] is 111%. Besides, the Ki (at Mu-type opioid receptor; in test [2]) was more than 1000 nM in each case.

For the compound `COC[C@@H]1C[C@]2(C)[C@H]3C(=O)[C@@H](OC(C)=O)C[C@@H](C(=O)OC)[C@]3(C)CC[C@H]2C(=O)O1`, in test [1], the Emax worked out at 98%. The Ki (on Mu-type opioid receptor; in test [2]) was more than 1000 nM each time.

As for `COC(=O)[C@@H]1C[C@H](OC(C)=O)C(=O)[C@H]2[C@@]1(C)CC[C@H]1C(=O)O[C@H](C(=O)c3cccs3)C[C@]21C`, in test [1], the Emax was found to be 103%. For the same compound, the inhibitory constant (Ki) (at Mu-type opioid receptor; in test [2]) was more than 1000 nM in each case.

Consider `COC(=O)[C@@H]1C[C@H](OC(C)=O)C(=O)[C@H]2[C@@]1(C)CC[C@H]1C(=O)O[C@H](c3ccoc3Br)C[C@]21C`, for which the Ki (at Mu-type opioid receptor; in test [2]) was more than 1000 nM throughout.

Turning to `COC(=O)[C@@H]1C[C@H](OC(C)=O)C(=O)[C@H]2[C@@]1(C)CC[C@H]1C(=O)O[C@H](COC(C)=O)C[C@]21C`, in test [1], the Emax was 113%. Moreover, the Ki (at Mu-type opioid receptor; in test [2]) was more than 1000 nM throughout.

`C=Cc1occc1[C@@H]1C[C@]2(C)[C@H]3C(=O)[C@@H](OC(C)=O)C[C@@H](C(=O)OC)[C@]3(C)CC[C@H]2C(=O)O1`: the Emax in test [1] is 120%. Besides, the Ki (at Mu-type opioid receptor; in test [2]) was more than 1000 nM each time.

`CCOC(=O)[C@@H]1C[C@]2(C)[C@H]3C(=O)[C@@H](OC(C)=O)C[C@@H](C(=O)OC)[C@]3(C)CC[C@H]2C(=O)O1`: the Emax in test [1] came out at 94%. For the same compound, the inhibition constant (Ki) (on Mu-type opioid receptor; in test [2]) was more than 1000 nM in each case.

Take `COC(=O)[C@@H]1C[C@]2(C)[C@H]3C(=O)[C@@H](OC(C)=O)C[C@@H](C(=O)OC)[C@]3(C)CC[C@H]2C(=O)O1`: the maximum response (Emax) in test [1] was 99%. The Ki (at Mu-type opioid receptor; in test [2]) was more than 1000 nM each time.

As to `COC(=O)[C@@H]1C[C@H](OC(C)=O)C(=O)[C@H]2[C@@]1(C)CC[C@H]1C(=O)O[C@H](C(=O)OC(C)C)C[C@]21C`, the Emax in test [1] was found to be 94%. Besides, the inhibition constant Ki (at Mu-type opioid receptor; in test [2]) was more than 1000 nM in each case.
